A selection: hits, their analogues and other compounds. The true share with any hit is near 2.1%.
RanGTP-Imp inh = inhibitors of RanGTP-importin-beta interaction, primary screen, biochemical, FRET, CFP-Ran, YFP-importin-beta, homogeneous; 1.1% of 300,000 active; inhibition, % (test concentration not listed); Ran GTPase (GTP-bound) - importin-beta complex; AID 2216, 2009; cell-free CFP-Ran/YFP-importin-beta FRET ratio;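 active = more than half of the replicate wells show a fall in the fluorescence ratio signal beyond about 16%, limit read from the data, passing the limit was not always enough; inconclusive = exactly half of the replicate wells pass the set limit; inactive = fewer than half of replicates pass the limit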;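 note: 0% = DMSO wells and 100% = Ran loaded with GDP instead of GTP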
Pemphigus Ab inh = inhibitors of pemphigus antibody binding to DSG3, primary screen, biochemical, bead-based, flow cytometry, scFv-GFP; Desmoglein-3 (Homo sapiens), P32926; DSG3-coupled beads, scFv-anti-DSG3-GFP binding; stronger effect = lower value; binding (percent of control), % at 10 µM; 0.48% of 310,000 active;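 active = binding more than 3 SD below its plate's average and above zero; inconclusive = below that plate limit but binding exactly zero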;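 note: hits lower antibody fragment binding to DSG3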
Runt-CBFb FRET = inhibitors of RUNX1 Runt–CBFb binding, primary screen, biochemical, FRET, Cerulean-Runt, Venus-CBFb, uHTS; Cerulean-Runt/Venus-CBFb FRET ratio 530/480, 1 h; inhibition, % at 20 µM; 0.46% of 220,000 active; AID 1496, 2009;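 active = inhibition over about 50% at 20 µM in the single-dose screen, limit read from the data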;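 note: 0% = DMSO wells and 100% = excess unlabeled CBFb competitor control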
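Measured by: fluorescence energy transfer, 422 nm excitation, 530/480 nm emission; test system: Cerulean-tagged RUNX1 Runt domain (FRET donor) fusion protein; buffer or medium: Tris pH 7.5 buffer with BSA; compound: one dose, 20 µM compound, 1% DMSO; times: two 1 h room-temperature incubations shielded from light; benchmarks: unlabeled CBFb 5 µM, positive control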
Runt-SMMHC FRET = inhibitors of RUNX1 Runt–CBFb-SMMHC binding, primary screen, biochemical, FRET, Cerulean-Runt, Venus-CBFb-SMMHC, uHTS. Cerulean-Runt/Venus-CBFb-SMMHC FRET ratio 530/480, 1 h. inhibition, % at 20 µM. 0.74% of 220,000 active. AID 1434, 2008;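 active = mean inhibition across duplicate retests at 20 µM reaching about 50%, limit read from the data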;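 note: 0% = DMSO wells and 100% = wells with excess untagged CBFb-SMMHC; inhibitors lower the FRET ratio by blocking Runt binding to CBFb-SMMHC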
Hck Nef HTS = inhibitors of Nef-activated human Hck kinase, primary screen, biochemical, Z-Lyte FRET, 384-well, Hck-YEEI; AID 463187, 2010; 0.68% of 220,000 active; inhibition, % at 20 µM; Recombinant Hck-YEEI plus Nef, Z-Lyte FRET kinase assay; Tyrosine-protein kinase HCK (Homo sapiens), P08631;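 active = Hck-Nef kinase inhibition above about 50%, limit read from the data; inactive = inhibition below that limit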;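 note: 0% = DMSO with Hck plus Nef and 100% = Hck alone without Nef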
pCIP destab = p/CIP-EGFP fusion destabilizers, primary screen, fluorescence, F442A cells. 16 h. decrease of EGFP signal, % at 10 µM. 0.01% of 290,000 active;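 active = EGFP signal decrease of at least 30% at 10 µM or well 3 SD below plate mean, unless failing retest; inactive = the rest, including hits failing retest or dose response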
Target sequence (Q05BA5 1-1403): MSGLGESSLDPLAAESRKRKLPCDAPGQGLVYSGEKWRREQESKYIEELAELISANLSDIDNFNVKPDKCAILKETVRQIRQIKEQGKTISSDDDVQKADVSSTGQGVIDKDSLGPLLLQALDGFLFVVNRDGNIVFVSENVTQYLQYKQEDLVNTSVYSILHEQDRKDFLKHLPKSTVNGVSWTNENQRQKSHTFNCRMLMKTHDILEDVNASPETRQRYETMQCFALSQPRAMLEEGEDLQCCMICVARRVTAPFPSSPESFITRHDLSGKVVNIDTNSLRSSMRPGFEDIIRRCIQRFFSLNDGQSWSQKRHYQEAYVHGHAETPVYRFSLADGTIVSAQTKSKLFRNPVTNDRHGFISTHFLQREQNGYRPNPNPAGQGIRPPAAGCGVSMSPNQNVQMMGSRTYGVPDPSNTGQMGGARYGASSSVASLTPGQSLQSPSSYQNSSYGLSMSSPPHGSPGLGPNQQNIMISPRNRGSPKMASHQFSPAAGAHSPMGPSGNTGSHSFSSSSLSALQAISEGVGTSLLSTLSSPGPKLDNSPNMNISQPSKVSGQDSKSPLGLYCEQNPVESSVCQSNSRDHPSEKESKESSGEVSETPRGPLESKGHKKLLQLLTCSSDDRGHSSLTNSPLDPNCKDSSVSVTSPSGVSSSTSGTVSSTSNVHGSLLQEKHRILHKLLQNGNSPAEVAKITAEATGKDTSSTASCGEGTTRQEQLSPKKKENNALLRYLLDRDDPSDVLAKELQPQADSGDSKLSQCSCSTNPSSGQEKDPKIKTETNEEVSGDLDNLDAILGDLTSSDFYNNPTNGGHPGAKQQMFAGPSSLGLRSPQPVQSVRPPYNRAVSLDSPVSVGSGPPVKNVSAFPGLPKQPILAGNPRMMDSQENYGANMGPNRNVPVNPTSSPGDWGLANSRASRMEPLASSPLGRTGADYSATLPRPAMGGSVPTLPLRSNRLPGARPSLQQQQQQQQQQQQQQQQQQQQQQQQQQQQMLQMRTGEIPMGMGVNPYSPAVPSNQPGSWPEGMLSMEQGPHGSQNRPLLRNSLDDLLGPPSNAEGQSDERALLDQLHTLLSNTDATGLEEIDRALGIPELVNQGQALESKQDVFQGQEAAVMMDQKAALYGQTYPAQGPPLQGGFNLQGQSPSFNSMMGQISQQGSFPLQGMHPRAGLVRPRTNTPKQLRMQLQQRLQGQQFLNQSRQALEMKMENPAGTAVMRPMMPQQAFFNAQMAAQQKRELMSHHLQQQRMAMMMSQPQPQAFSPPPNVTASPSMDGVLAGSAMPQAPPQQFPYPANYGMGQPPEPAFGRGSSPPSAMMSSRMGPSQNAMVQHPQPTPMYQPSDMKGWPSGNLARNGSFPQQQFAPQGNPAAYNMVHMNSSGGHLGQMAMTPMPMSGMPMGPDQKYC
Starred values were filed as active, the others as inactive; ? = inconclusive; . = no result shown.

SMILES	RanGTP-Imp inh	Pemphigus Ab inh	Runt-CBFb FRET	Runt-SMMHC FRET	Hck Nef HTS	pCIP destab
Cc1ccc(Cn2c(=N)c(C(=O)NCC3CCCO3)cc3c(=O)n4ccccc4nc32)cc1 (configuration not stated)	160.5*	97.9	.	.	.	-6.5
COc1ccc(CNC(=O)CCC(=O)n2ncc3cc(C)ccc32)cc1	?	76.0*	.	.	.	-8.3
CN[C@H]1C[C@H]2c3cc(N4CCN(C)CC4)ccc3CCN2C(=O)[C@H]1[C@H](C)O	.	105.2	.	.	.	.
O=C(O)CCN1C(=O)/C(=C2\C(=O)N(Cc3ccccc3Cl)c3ccccc32)SC1=S	1.0	93.0	.	.	.	-10.1
Cc1ccc(/C=C/C2=Cc3c(sc(NC(=O)CSc4n[nH]c(N)n4)c3C#N)C(C)(C)C2)o1	-11.3	.	19.4	11.8	63.8*	-43.3
O=C(/C=C/c1ccc(Br)o1)OCc1nc2ccsc2c(=O)[nH]1	6.9	49.6*	.	.	.	.
C[C@H](CO)N1C[C@H](C)[C@H](CN(C)C(=O)c2ccccc2)OCc2ccccc2-c2c(n(C)c3ccccc23)C1=O	.	97.5	.	.	.	.
CCOc1cc(-c2cc(-c3ccc(N)cc3)nc(N)c2C#N)ccc1O	48.3*	106.1	45.7	80.0*	17.1	-19.0
N=c1c(S(=O)(=O)c2ccc(Cl)cc2)cc2c(=O)n3ccccc3nc2n1Cc1ccco1	96.0*	104.7	.	.	.	-10.0
O=C(NCc1ccccc1)c1ccc(C(=O)NCc2ccccc2)cc1	.	78.8*	.	.	.	.
CCN1C(=O)/C(=C/N2CCc3ccccc32)SC1=S	27.8*	101.9	-72.2	61.6	9.0	4.8
CCC(CC)C(=O)Nc1nnc(S(=O)(=O)N2c3ccccc3CC2C)s1 (configuration not stated)	1.4	-14.5*	.	.	.	-8.5
O=c1c2ccccc2sn1-c1cc(S(=O)(=O)N2CCOCC2)ccc1N1CCCC1	-3.3	72.4	-29.7	39.0	2.0	-4.6
CCn1c(=S)sc2c(=O)n(CC(=O)Nc3ccc(C(C)=O)cc3)c(C)nc21	-2.8	100.3	.	.	.	10.9
COc1ccc(C2C3=C(CC(C)(C)CC3=O)Nc3c2c(=O)n(C)c(=O)n3C)cc1OC (configuration not stated)	5.0	103.0	63.3*	107.0*	6.0	14.9
Cc1ccc(NC(=O)Cn2c(=O)c3cccn3c3ccccc32)c(Cl)c1	-0.1	31.9*	.	.	.	2.3
C[C@@H](NC(=O)c1nc[nH]c1C(=O)NCC(=O)OCc1ccccc1)c1ccccc1	-2.9	110.0	.	.	.	-14.1
CC(C)C[C@@H]1NC(=O)[C@H](Cc2ccc(O)cc2)NC(=O)[C@H](CCC(N)=O)NC(=O)c2cc([N+](=O)[O-])cc(I)c2NCC[C@@H](C(N)=O)NC1=O	-3.6	.	-0.4	-7.2	-2.5	9.3
CC(C)Oc1ccc(C(=O)OCC(=O)c2ccc[nH]2)cc1	.	107.9	.	.	.	.
O=C(CN1C(=O)CCC1=O)Nc1cccc2c1C(=O)NC2=O	5.4	96.4	-18.2	-48.3	-5.5	5.2
CCOC(=O)c1c[nH]n(-c2ccccc2)c1=O	8.4	100.4	-0.6	-2.0	6.9	0.2
CN1CC=C2C(C#N)=C(N)C(C#N)(C#N)[C@H](c3cccc(Cl)c3)C2C1 (some centres not stated)	45.0*	101.4	33.7	58.0*	14.4	-13.3
CCN1CCc2c(sc(NC(=O)c3cc4ccccc4cc3OC)c2C(N)=O)C1	.	.	.	.	.	-3.9
COc1cccc2c1NC(C(=O)O)C1CC=CC21 (configuration not stated)	4.5	13.0*	18.9	.	16.2	-2.3
CN1CCc2c(sc(N)c2C(N)=O)C1	86.3*	106.9	100.7*	142.7*	1.4	-1.7
SMILES	RanGTP-Imp inh	Pemphigus Ab inh	Runt-CBFb FRET	Runt-SMMHC FRET	Hck Nef HTS	pCIP destab
CCC(=O)Nc1sc2c(c1C(=O)OC)CCN(Cc1ccccc1)C2	91.8*	81.4	.	.	.	0.3
NC(=O)c1c(N)sc2c1CCCC2	-10.5	95.8	13.1	-3.4	-4.7	-14.0
COc1ccc(-c2cc(C(F)F)n3ncc(C(=O)NCC4CCCO4)c3n2)cc1 (configuration not stated)	58.0*	103.7	18.0	61.6*	0.9	8.4
N#Cc1c2ccc(OCC(=O)NCc3ccco3)cc2n2ccccc12	20.9*	88.6	.	.	.	-10.7
CC(C)(C)c1ccc(C(=O)N2CCN(CCNC(=O)C(=O)NCc3ccc(Cl)cc3)CC2)cc1	.	95.8*	.	.	.	-14.0
CCCC(=O)N(CCN1CCOCC1)c1nc2c(F)cc(F)cc2s1	24.8	109.0	.	.	.	9.0
O=C1NC(Cc2ccc(O)cc2)c2nc3ccc(Br)cc3c(=O)n2-c2ncccc21 (configuration not stated)	.	102.7	.	.	.	.
Cc1ccc(C(=O)CNc2ccc(C)c(Cl)c2)cc1	10.2	-6.7*	2.4	0.6	3.2	6.1
COc1ccc(C(=O)C2CCN(C(=S)NCCc3ccc(OC)c(OC)c3)CC2)cc1	-1.9	-9.4*	0.2	-5.2	15.7	-4.5
CCN(CC)CCN1C(=O)C(O)=C(C(=O)c2cccs2)C1c1ccccn1 (configuration not stated)	68.1*	100.7	5.4	-1.7	-20.4	-18.0
CCN1CCN(C(=O)C2CC(=O)N(c3ccc(Cl)cc3)C2)CC1 (configuration not stated)	-1.3	111.5	.	.	.	5.1
COCCn1c(N)c(C#N)c2nc3ccccc3nc21	71.5*	100.5	107.5*	57.2*	26.3	-0.4
O=C(Nc1ncccc1O)C1CCN(S(=O)(=O)c2ccc3ccccc3c2)CC1	.	96.0	.	.	.	.
O=C(NC1CC1)c1cccc(NC(=O)C2CCCCC2)c1	.	98.9	.	.	.	.
CC(=O)Nc1ccc(NC(=O)C2CCCN2/C=C/C(=O)C(F)(F)F)cc1 (configuration not stated)	-1.9	102.5	0.6	-2.7	18.1	-8.1
COc1ccc2nc3cc(Cl)ccc3c(Nc3cc(C(C)C)c(O)cc3C)c2c1	115.2*	106.8	76.7*	50.5*	5.1	3.0

From PubChem BioAssay
